In PubChem BioAssay:
Calls of active or inactive are those of the source.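 Rule for the calls, unless noted: active = inhibition of the reporter signal at or above 50%; inactive = inhibition below 50%.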

Legend:
[1] = inhibitors of Chlamydomonas gravitaxis, primary screen, whole organism, Chlamydomonas reinhardtii, WT vs cilia-less mutant, absorbance, 96-well (AID 463189;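 active = inhibition at or above 50% relative to wild type and mutant plate controls; inactive = inhibition below 50%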;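 note: 0% = wild type cc124 cells in DMSO and 100% = ciliumless bld1 mutant cells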); settings: OD600 absorbance, 2 days, at 10 µM, stronger effect = higher value
[2] = inhibitors of TNFa-induced NFkB p65 translocation, primary screen, imaging, HUVEC, MLSMR starter and 10KST1 sets (AID 438;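 active = inhibition above 20% together with a positive visual image hit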;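 note: compound added about 3h40 before a 20 min TNFalpha stimulation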;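 for inhibition: signal is the nuclear over cytoplasmic p65 intensity ratio per well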); settings: HUVEC TNFa-induced p65 nuclear translocation; cell count: measured here: nuclei count (cytotoxicity indicator), at 2.08 µM unless noted; inhibition: at 2 µM, stronger effect = higher value unless noted
[3] = inhibitors of mutant huntingtin aggregation, primary screen, imaging, exon1htt(103Q)mCFP cells, high-content imaging (AID 483;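 active = visual image review flags a hit and inhibition of aggregation exceeds 20%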;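 note: compound exposure lasted 3 days before fixation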;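 for nuclei count: percent of the per-plate median nuclei count of sample wells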); settings: exon1htt(103Q)mCFP cell line, aggregate imaging, at 2 µM; inhibition of aggregation: stronger effect = higher value; nuclei count: measured here: cell count, toxicity
[4] = inhibitors of E-selectin induction by TNFa, primary screen, imaging, HUVEC, immunofluorescence, MLSMR starter and 10KST1 sets (AID 487;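 active = visually confirmed hit in the image check and inhibition above 20%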;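 for inhibition: signal is fraction of cell area covered by stained E-selectin grains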;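 for nuclei count: 100% = median nuclei count of all wells on the same plate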); settings: HUVEC TNFalpha-induced E-selectin immunofluorescence imaging, at 2 µM; inhibition: stronger effect = higher value; nuclei count: measured here: cell number, toxicity
[5] = molecular target: Voltage-gated potassium channel subunit beta-2 (Rattus norvegicus) (UniProt P62483); assay: KvBeta enzyme negative modulators, primary screen, biochemical, NADPH fluorescence (AID 622;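 active = fluorescence slope higher than the sample average by over 3 SD, cut at about -0.22 in these data, passing the limit was not always enough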;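 note: slope of raw intensity against log time taken from 70 to 1610 s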); settings: recombinant KvBeta, 4-cyanobenzaldehyde reduction, at 10 µM, stronger effect = higher value
Voltage-gated potassium channel subunit beta-2 (Rattus norvegicus), sequence (P62483 whole entry, looked up): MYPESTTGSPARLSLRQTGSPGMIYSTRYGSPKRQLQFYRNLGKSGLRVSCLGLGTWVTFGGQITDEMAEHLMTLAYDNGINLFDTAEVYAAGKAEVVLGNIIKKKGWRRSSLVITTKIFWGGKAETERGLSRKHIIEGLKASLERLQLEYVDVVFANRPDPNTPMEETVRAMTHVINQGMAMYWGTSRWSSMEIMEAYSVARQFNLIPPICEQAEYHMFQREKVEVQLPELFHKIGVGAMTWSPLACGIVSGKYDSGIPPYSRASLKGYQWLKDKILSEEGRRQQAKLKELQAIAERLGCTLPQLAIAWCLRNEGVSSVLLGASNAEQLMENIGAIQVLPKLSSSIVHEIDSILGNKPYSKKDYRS

[6] = molecular target: Voltage-gated potassium channel subunit beta-2 (Rattus norvegicus) (UniProt P62483); assay: KvBeta positive modulators, primary screen, biochemical, NADPH fluorescence (AID 623;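 active = NADPH fluorescence slope more negative than the mean of all samples by about 3 SD, 99.7% confidence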;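 note: fluorescence intensity change per second fitted from 20 to 320 s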); settings: Recombinant KvBeta, NADPH fluorescence decrease slope, 10 min; at 10 µM; stronger effect = lower value
[7] = molecular target: Muscarinic acetylcholine receptor M4 (Homo sapiens) (UniProt P08173); assay: compounds altering M4/GIRK thallium flux, either direction, primary screen, M4 allosteric agonist project, cell-based, HEK293 M4/GIRK, BTC-AM (AID 625;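 active = fluorescence slope after compound addition differing from the mean of all tested samples at 99.7% confidence, mostly higher but some lower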;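 note: thallium influx through GIRK channels coupled to M4 in HEK293 cells with BTC-AM dye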); settings: at 10 µM, actives lie on both sides
Muscarinic acetylcholine receptor M4 (Homo sapiens), sequence (P08173 whole entry, looked up): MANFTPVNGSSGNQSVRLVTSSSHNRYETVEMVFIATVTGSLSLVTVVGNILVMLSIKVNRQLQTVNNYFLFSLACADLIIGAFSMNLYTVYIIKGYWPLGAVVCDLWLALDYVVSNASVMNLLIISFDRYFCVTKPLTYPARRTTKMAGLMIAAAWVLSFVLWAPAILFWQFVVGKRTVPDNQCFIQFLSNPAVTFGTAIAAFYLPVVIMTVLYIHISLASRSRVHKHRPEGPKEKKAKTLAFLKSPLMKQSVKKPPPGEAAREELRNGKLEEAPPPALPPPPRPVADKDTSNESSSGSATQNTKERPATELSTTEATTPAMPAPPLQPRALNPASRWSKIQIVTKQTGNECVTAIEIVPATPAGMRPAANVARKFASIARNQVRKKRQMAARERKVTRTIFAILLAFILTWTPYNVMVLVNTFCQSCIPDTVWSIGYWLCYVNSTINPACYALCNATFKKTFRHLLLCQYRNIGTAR
Outline: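 Assay system: HEK293 cells with M4 receptor and GIRK channels / Controls: carbachol and DMSO controls / Schedule: 1 h dye loading, 2 min kinetic read / Technique: kinetic fluorescence with BTC-AM dye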

[8] = inhibitors of Sendai virus-induced IRF3 signaling, primary screen, TLR/RLR signaling modifier project, cell-based, Sendai virus stimulus, luciferase, 10K MLSCN set (AID 602276;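 active = inhibition at or above 50% at 10 µM; inactive = inhibition below 50%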;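 note: firefly luciferase from ISG56 promoter only with Renilla not read in this screen; 0% = Sendai virus plus DMSO and 100% = medium plus DMSO without virus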); settings: HEK293 RL24 IRF3 luciferase reporter, at 10 µM, stronger effect = higher value
[9] = inhibitors of poly I:C-induced TLR3 signaling, primary screen, cell-based, poly I:C stimulus, luciferase, 10K MLSCN set (AID 602277); settings: HEK293-TLR3 RL24 IRF3 luciferase reporter, at 10 µM, stronger effect = higher value

SMILES	inhibition [1]	cell count [2]	inhibition [2]	inhibition of aggregation [3]	nuclei count [3]	inhibition [4]	nuclei count [4]	fluorescence slope [5]	NADPH fluorescence slope [6]	fluorescence slope [7]	inhibition [8]	inhibition [9]
CCn1cnc2c(Nc3cccc(Cl)c3)nc(N[C@@H]3CCCC[C@@H]3N)nc21	4.56% (inactive)											
CC1(C)CC(=O)C=C(NCCN2CCN(C(=O)Cc3ccc(Cl)cc3)CC2)C1		706	-4.2% (inactive)	3% (inactive)	120%	-80.1% (inactive)	109%	-0.463 (inactive)	-4.2e-05 (inactive)	0.00475 (inactive)	16.3% (inactive)	9.81% (inactive)
CCCCn1c(O)c(C(C)=NCCc2ccccc2)c(=O)[nH]c1=O		280	-5.3% (inactive)	16.4% (inactive)	72.1%	-114% (inactive)	187%	-0.454 (inactive)	-0.000351 (inactive)	0.00293 (inactive)	3.98% (inactive)	-8.74% (inactive)
Cc1cccc(-n2c(-c3ccco3)nc3ccccc3c2=O)n1		344	-2.8% (inactive)	3.4% (inactive)	97.9%	20.8% (inactive)	83.8%	-0.368 (inactive)	7.6e-06 (inactive)	0.00556 (inactive)	-11.4% (inactive)	-10.7% (inactive)
O=C(Cn1c2c(c(-c3ccccc3Cl)cc1=O)CCC2)N1CCC2(CC1)OCCO2		861	-5% (inactive)	-9% (inactive)	107%	-175% (inactive)	125%	-0.605 (inactive)	9.7e-06 (inactive)	0.00803 (inactive)	-8.12% (inactive)	-12.2% (inactive)
CCN1CCN(c2ncnc3ccc(Br)cc23)CC1		207	2.1% (inactive)	48% (active)	77.2%	-79% (inactive)	99.3%	-0.583 (inactive)	2.1e-06 (inactive)	0.00395 (inactive)	13.3% (inactive)	8.78% (inactive)
NC(=O)OCCSc1nnc(-c2cccc(C(N)=S)c2)o1		330	3.5% (inactive)	-7.4% (inactive)	107%	-48% (inactive)	96.2%	-0.541 (inactive)	-9.5e-05 (inactive)	0.00508 (inactive)	17.8% (inactive)	12.8% (inactive)
